Experimental data: ChEMBL document CHEMBL3992532, “Structure-Based Design of Macrocyclic Factor XIa Inhibitors: Discovery of the Macrocyclic Amide Linker” (J Med Chem, 2017)

Experiments:
Coagulation factor XI [1] = biological target: T1, Coagulation factor XI (Homo sapiens, UniProt P03951); assay: Inhibition of human coagulation factor 11a using pyroGlu-Pro-Arg-pNA as substrate after 10 to 120 mins at 25 degC by spectrophotometric method
Coagulation factor XI [2] = biological target: T1, Coagulation factor XI; assay: Inhibition of human coagulation factor 11a using pyroGlu-Pro-Arg-pNA as substrate after 10 to 120 mins at 37 degC by spectrophotometric method
Outline: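 Purified human proteases, 37 °C; reaction started by adding enzyme to substrate (up to 4× Km) ± inhibitor; compound from DMSO, 1% DMSO final except where noted. […] Buffers: FXIa, chymotrypsin, tPA, plasmin, urokinase in 50 mM HEPES pH 7.4, 145 mM NaCl, 5 mM KCl, 0.1% PEG 8000; FXa, thrombin, trypsin, plasma kallikrein, aPC in 100 mM Na phosphate pH 7.4, 200 mM NaCl, 0.5% PEG 8000; FIXa in 50 mM Tris pH 7.4, 100 mM NaCl, 5 mM CaCl2, 0.5% PEG 8000, 2% DMSO.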

[3] = Half life in human liver microsomes; assay type: ADME, microsome
Plasma = assay: Anticoagulant activity in human plasma assessed as concentration required to produce 50% increase in activated partial thromboplastin time; assay type: functional
Outline: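 Citrated (one-tenth volume 0.11 M) plasma from healthy volunteers, spun 2,000 g 10 min, kept on ice; 10 mM DMSO stock diluted in plasma, up to 7 concentrations; aPTT on automated coagulometer, duplicates as mean ratio to baseline; EC1.5x (50% prolongation) by linear interpolation, as total plasma concentration.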

Canis familiaris [4] = assay: AUC in Beagle dog at 0.4 mg/kg, po administered via gavage as cassette dose by LC-MS/MS method; assay type: ADME, organism-based, Canis lupus familiaris; settings: in vivo
Outline: (§1)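 Dog PK vehicles as footnoted: iv in 70% PEG 400/20% water/10% ethanol; po either 70% PEG 400/20% TPGS/10% ethanol or the same PEG 400/water/ethanol vehicle used for iv.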

[5] = Volume of distribution at steady state in Beagle dog at 0.2 mg/kg, iv administered as 10 mins infusion or 0.4 mg/kg, po via gavage administered as cassette dose by LC-MS/MS method; assay type: ADME, organism-based, Canis lupus familiaris; settings: in vivo, read-out: Vdss; outline: as §1
[6] = Half life in dog liver microsomes; assay type: ADME, Canis lupus familiaris, microsome
Canis familiaris [7] = assay: Oral bioavailability in Beagle dog at 0.4 mg/kg administered via gavage as cassette dose by LC-MS/MS method; assay type: ADME, organism-based, Canis lupus familiaris; settings: in vivo; outline: as §1
[8] = Half life in Beagle dog at 0.2 mg/kg, iv administered as 10 mins infusion or 0.4 mg/kg, po via gavage administered as cassette dose by LC-MS/MS method; assay type: ADME, organism-based, Canis lupus familiaris; settings: in vivo; outline: as §1

T1 sequence (P03951 19-387 limits assumed): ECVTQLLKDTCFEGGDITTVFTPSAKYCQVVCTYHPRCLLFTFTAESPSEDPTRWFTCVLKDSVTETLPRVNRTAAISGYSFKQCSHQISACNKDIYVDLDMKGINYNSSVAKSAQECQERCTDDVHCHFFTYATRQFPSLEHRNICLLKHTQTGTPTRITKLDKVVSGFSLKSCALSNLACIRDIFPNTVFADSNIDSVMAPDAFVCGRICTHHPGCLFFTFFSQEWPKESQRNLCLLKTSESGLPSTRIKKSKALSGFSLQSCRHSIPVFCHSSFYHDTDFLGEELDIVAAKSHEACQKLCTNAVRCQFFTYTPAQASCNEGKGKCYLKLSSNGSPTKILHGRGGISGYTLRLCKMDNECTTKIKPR
T1 sequence (P03951 388-625 limits assumed): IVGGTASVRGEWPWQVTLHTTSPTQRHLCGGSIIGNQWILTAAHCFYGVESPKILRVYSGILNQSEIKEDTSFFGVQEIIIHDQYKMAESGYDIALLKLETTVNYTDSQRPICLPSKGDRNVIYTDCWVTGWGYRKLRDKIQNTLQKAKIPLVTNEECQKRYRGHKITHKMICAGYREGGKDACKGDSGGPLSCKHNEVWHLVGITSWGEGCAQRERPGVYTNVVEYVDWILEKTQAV

Row | Ki (Coagulation factor XI [2]) [nM] | SMILES | EC1.5 (Plasma) [µM] | other results
1 | – | COC(=O)Nc1ccc2c(c1)OCCCCC[C@H](NC(=O)/C=C/c1cc(Cl)ccc1-n1cnnn1)c1nc-2c[nH]1 | – | Ki (Coagulation factor XI [1]): 420 nM
2 | 3.8 | COC(=O)Nc1ccc2c(c1)NC(=O)OCCCC[C@H](NC(=O)/C=C/c1cc(Cl)ccc1-n1cnnn1)c1nc-2c[nH]1 | 0.86 | half-life [3]: 1.03 h
3 | 159 | COC(=O)Nc1ccc2c(c1)OCCCCCC[C@H](NC(=O)/C=C/c1cc(Cl)ccc1-n1cnnn1)c1nc-2c[nH]1 | – | AUC (Canis familiaris [4]): 0.119 µM·h; Vd [5]: 2.2 L/kg; half-life [6]: 1.47 h; F (Canis familiaris [7]): 17%; half-life [8]: 2.1 h
4 | 600 | COC(=O)Nc1ccc2c(c1)CCCCCCC[C@H](NC(=O)/C=C/c1cc(Cl)ccc1-n1cnnn1)c1nc-2c[nH]1 | – | –
5 | 0.88 | COC(=O)Nc1ccc2c(c1)NC(=O)OC/C=C/C[C@H](NC(=O)/C=C/c1cc(Cl)ccc1-n1cnnn1)c1nc-2c[nH]1 | 0.45 | half-life [3]: 1.15 h
6 | 264 | COC(=O)Nc1ccc2c(c1)NC(=O)C/C=C/C[C@H](NC(=O)/C=C/c1cc(Cl)ccc1-n1cnnn1)c1nc-2c[nH]1 | >40 | –
7 | 3920 | COC(=O)Nc1ccc2c(c1)OCCC/C=C/C[C@H](NC(=O)/C=C/c1cc(Cl)ccc1-n1cnnn1)c1nc-2c[nH]1 | – | –
8 | – | COC(=O)Nc1ccc2c(c1)NC(=O)CC/C=C\C[C@H](NC(=O)/C=C/c1cc(Cl)ccc1-n1cnnn1)c1nc-2c[nH]1 | 12 | –
9 | 76 | COC(=O)Nc1ccc2c(c1)OCCCCCC[C@H](NC(=O)/C=C/c1cc(Cl)ccc1-n1cnnn1)c1nc-2c(Cl)[nH]1 | >40 | –
10 | 184 | COC(=O)Nc1ccc2c(c1)CCCC/C=C/C[C@H](NC(=O)/C=C/c1cc(Cl)ccc1-n1cnnn1)c1nc-2c[nH]1 | >40 | –
